Screens (PubChem)
TNAP inh hiacc – human TNAP enzyme inhibitors, primary screen, biochemical, luminescent, high phosphate acceptor level, uHTS | inhibition, % at 20 µM | purified TNAP, CDP-star luminescence, 1 M DEA | 0.03% of 200,000 active;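 active = over 50% inhibition of tissue-nonspecific alkaline phosphatase at 20 µM in the single-dose screen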;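 also: plate controls were DMSO wells for no effect and EDTA-quenched wells as full inhibition for full effect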
Target sequence (P05186 whole entry, looked up): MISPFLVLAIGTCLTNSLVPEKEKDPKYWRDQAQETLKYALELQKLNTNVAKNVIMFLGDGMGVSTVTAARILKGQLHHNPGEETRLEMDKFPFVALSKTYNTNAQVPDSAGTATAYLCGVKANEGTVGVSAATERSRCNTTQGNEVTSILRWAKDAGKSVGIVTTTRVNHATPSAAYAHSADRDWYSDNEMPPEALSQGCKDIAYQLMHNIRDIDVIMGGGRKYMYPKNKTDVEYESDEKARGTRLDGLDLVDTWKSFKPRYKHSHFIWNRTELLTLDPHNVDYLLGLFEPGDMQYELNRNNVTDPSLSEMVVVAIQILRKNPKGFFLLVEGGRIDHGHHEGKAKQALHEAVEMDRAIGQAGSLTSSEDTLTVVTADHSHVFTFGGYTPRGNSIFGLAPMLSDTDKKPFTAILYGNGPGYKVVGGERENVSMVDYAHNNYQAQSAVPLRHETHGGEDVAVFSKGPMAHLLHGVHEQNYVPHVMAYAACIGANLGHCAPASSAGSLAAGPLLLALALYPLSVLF
TNAP inh no acc – human TNAP enzyme inhibitors, primary screen, biochemical, luminescent, no phosphate acceptor, uHTS; 0.26% of 200,000 active; AID 1012, 2008; Alkaline phosphatase, tissue-nonspecific isozyme (Homo sapiens), P05186; inhibition, % at 20 µM; purified TNAP, CDP-star luminescence, 30 min;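 active = tissue-nonspecific alkaline phosphatase inhibition above about 50% at 20 µM in the single-dose screen, limit read from the data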;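 also: 0% = DMSO negative control and 100% = EDTA positive control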
bCat KO growth – primary screen for growth suppressors in beta-catenin knockout HCT116 cells (colon tumor, human); HCT116 beta-catenin knockout viability, CellTiter-Glo, 60 h; active compounds read low; AID 818, 2007; viability, % at 10 µM; 1.5% of 140,000 active;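 active = viability at or under a set limit, the compound median less 4 SD, cut at about 6% in these data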;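 also: 0% = Hyamine 1622 control at 20 µM and 100% = untreated cell control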
L major viab – Leishmania major promastigote growth inhibition, primary screen. Leishmania major promastigotes, resazurin fluorescence viability. inhibition, % at 10 µM. 9% of 200,000 active. AID 1063, 2008; in the data active = inhibition above about 50%;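 also: promastigotes grown with compound for 44 hours at 28 °C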
TNAP act hiacc – TNAP activators at high phosphate acceptor level, primary screen, biochemical, luminescence, uHTS. Alkaline phosphatase, tissue-nonspecific isozyme (Homo sapiens), P05186. purified TNAP, CDP-star luminescence, 1 M DEA, 30 min; active compounds read high; 0 = EDTA background, 1 = DMSO-only activity. activation factor at 20 µM. 200,000 tested, under 10 active;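 active = activation factor at least 2 at 20 µM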
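Control set: EDTA negative control, DMSO positive control / Assay system: human TNAP / Quantity: TNAP 1/800 final / Evaluation: TNAP activation factor scaled between EDTA and DMSO control wells / Measured by: luminescent substrate turnover signal / Compound dosing: one dose, 20 µM / Times: 30 min enzyme reaction at room temperature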
PTEN del growth – growth suppression of PTEN-null HCT116, primary screen, cell-based, CellTiter-Glo; HCT116 PTEN-null viability, 60 h; active compounds read low; viability, % at 10 µM; 1.2% of 140,000 active;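 active = viability at or below a set limit, 4 SD under the median of all tested compounds, cut at about 3.7% in these data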;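 also: PTEN knockout HCT116 line with beta catenin targeted HCT116 as companion control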
An asterisk follows results filed as active; / = not tested or not shown. Compounds with a hit are over-represented: about 9.6% of the library has one in this group of screens.

SMILES	TNAP inh hiacc	TNAP inh no acc	bCat KO growth	L major viab	TNAP act hiacc	PTEN del growth
Cc1cc(-n2c(C)cc(C(=O)CN3C(=O)NC4(CCCCCC4)C3=O)c2C)no1	-6.2	-9.7	90.8	99.6*	1.1	92.2
Cn1c(C(=O)N2CCN(Cc3ccc4c(c3)OCO4)CC2)cc2sccc21	-10.5	-9.2	80.0	70.2*	1.1	71.2
COc1ccc(C(=O)NC(=S)Nc2cccnc2)cc1OC	-4.3	-4.3	/	-5.3	1	/
COc1cccc(C2CC(c3cccs3)=NN2S(C)(=O)=O)c1 (centres undefined)	-0.5	3.4	/	-4.0	1	/
O=C(Nc1ccc(Oc2ccc(C(F)(F)F)cn2)c(Cl)c1)C1CC1	3.6	4.5	/	25.0	1	/
CCOC(=O)C(C)Oc1ncnc2cccc(F)c12 (centres undefined)	-2.6	-8.6	/	-6.0	1	/
Cn1c2ccccc2c(=O)c2c(=O)n(C3CCCCCC3)c(C3CCCCC3)nc21	3.5	1.4	5.2*	73.7*	1	2.5*
Clc1cccc(-c2nc(NCCN3CCOCC3)c3ccccc3n2)c1	-6.1	-8.9	/	75.4*	1.1	/
CCOC(=O)/C(=C\c1ccccc1)C(=O)c1cc(C(C)=O)c(Nc2ccccc2)s1	3.2	-9.2	6.7	100.5*	1	2.4*
c1ccc(-c2ccc(C(c3ccccc3)n3ccnc3)cc2)cc1 (centres undefined)	-1.7	-73.8	63.1	97.8*	1	71.1
COc1ccc(C(=O)CSc2nc(C(C)(C)C)nc3ccccc23)cc1	-0.6	-1.6	/	7.4	1	/
COc1ccc(NS(=O)(=O)c2cccc(Cl)c2)cc1S(=O)(=O)N1CCCCC1	-3.9	3.0	87.2	59.4*	1	91.8
O=C(NC1CCN(Cc2ccccc2)CC1)c1ccc(S(=O)(=O)NCc2ccco2)cc1	3.6	-3.7	/	78.2*	1	/
CCN(CC)S(=O)(=O)c1ccc(C)c(NC(=O)CSc2ncc(C(F)(F)F)cc2Cl)c1	-1.1	-4.0	93.7	-10.5	1	94.0
Nc1cc(-c2ccc(Br)cc2)nn1Cc1ccccc1	-2.6	-5.9	/	78.2*	1	/
CCOc1cc(C(=O)Nc2ccc(S(=O)(=O)NC3=NCCCCC3)cc2)cc(OCC)c1OCC	-4.5	-0.2	/	-6.2	1	/
CC(Oc1ccc(Cl)cc1)c1ccnc(N)n1 (centres undefined)	-6.6	-7.3	/	3.4	1.1	/
CCc1cccc(C)c1NC(=O)CO/N=C(\C)c1cc2ccccc2o1	-2.9	-4.9	66.2	70.2*	1	66.0
CCN1CCN(c2nc(-c3cccnc3)nc3ccccc23)CC1	-6.8	-5.1	54.8	54.2*	1.1	56.3
O=c1[nH]c(-c2ccccn2)nc2sc(-c3ccccc3)cc12	-6.6	-70.9	/	100.5*	1.1	/
C=CCn1cnc2c(c1=O)c1nc3ccccc3nc1n2/N=C/c1cc(OC)c(OC)c(OC)c1	-1.4	-3.9	0.8*	100.2*	1	1.4*
O=C(/C=C/c1ccccc1Cl)N(Cc1ccc(Cl)cc1)C1CCS(=O)(=O)C1 (centres undefined)	-4.0	-13.2	77.6	79.4*	1	65.2
CN(C)S(=O)(=O)c1ccc(Cl)c(C(=O)Nc2nc3ccccc3[nH]2)c1	-4.6	-30.2	/	-1.8	1	/
CCCCCCc1cc2cc(C(=O)Nc3cccc(OC)c3)c(=O)oc2cc1O	4.1	16.6	5.3*	-0.3	1	4.9
Oc1ccc(Br)cc1-c1nc2cnccn2c1NC1CCCCC1	-1.1	-0.7	82.1	85.3*	1	92.4
SMILES	TNAP inh hiacc	TNAP inh no acc	bCat KO growth	L major viab	TNAP act hiacc	PTEN del growth
Cc1cccc(COc2ncnc3nc[nH]c23)c1	-6.7	-31.1	82.4	-1.2	1.1	88.2
C=CCc1ccc(OCCCCN2CC(C)CC(C)C2)c(OC)c1 (centres undefined)	-0.2	-4.5	/	96.1*	1	/
Cc1ccc(-n2nnnc2SCc2nc3sc(C)c(C)c3c(=O)[nH]2)cc1	-5.0	-19.8	96.8	58.3*	1.1	103.9
O=C(NCC(c1cccnc1)N1CCOCC1)Nc1ccccc1 (centres undefined)	-2.6	-10.2	80.9	-5.4	1	73.9
O=C(N/N=C/c1ccc(Cl)cc1)C1CC12CCC2 (centres undefined)	-3.7	-11.1	/	8.9	1	/
COc1ccc(CC2(CO)CCN(Cc3cnn(-c4ccccc4OC)c3)CC2)cc1	-7.3	-12.2	/	20.6	1.1	/
CNC(=S)N1N=C(c2ccc(Br)cc2)CC1c1ccc(Br)cc1 (centres undefined)	4.6	-2.3	68.0	100.2*	1	68.5
Fc1ccccc1-c1nc(NCCCN2CCOCC2)c2ccccc2n1	-0.2	-8.4	79.3	43.4	1	83.8
Fc1c(F)c(F)c(CSc2nc3ccccc3[nH]2)c(F)c1F	-3.3	-18.2	98.3	17.6	1	94.2
O=C(NCCCn1ccnc1)c1cc2cc([N+](=O)[O-])ccc2oc1=O	12.3	-1.6	90.4	3.8	0.9	102.2
COc1cc(/C=C/C(=O)Nc2cc(S(=O)(=O)N3CCOCC3)ccc2N2CCCC2)cc(OC)c1OC	-2.5	1.0	/	8.0	1	/
CC(=O)c1ccc(NC(=S)NCCc2cccc(Cl)c2)cc1	0.6	-0.8	/	31.3	1	/
c1ccc(OCCN2C3=NCCN3c3ccccc32)cc1	-9.4	-4.5	81.8	100.5*	1.1	92.3
Cc1ccc(-c2cc3nc(-c4ccccc4)cc(N4CCC5(CC4)OCCO5)n3n2)cc1	-1.2	-6.1	90.6	55.9*	1	82.5
Cc1cc(C)c(S(=O)(=O)N2CCCOC2CNC(=O)C(=O)NCc2cccs2)c(C)c1 (centres undefined)	-2.7	-4.4	96.7	2.6	1	88.5
C=CCn1c(SCc2c(C(=O)OC)sc(N)c2C(=O)OC)nnc1-c1ccc(Br)cc1	-1.1	-16.0	61.6	99.2*	1	58.3
Cc1ccc(-c2cc(C(=O)N/N=C/c3c[nH]c4ccccc34)[nH]n2)cc1	10.4	71.1*	12.6	28.1	0.9	15.0
Fc1cccc(COc2ccccc2C(=S)N2CCCC2)c1	-5.2	-13.2	/	20.4	1.1	/
O=C(O)CC12CC3CC(C1)CC(n1cncn1)(C3)C2	-1.4	-9.9	/	-9.6	1	/
CCCCCCCN1C2=NCCCN2c2ccccc21	-5.4	-12.0	/	70.5*	1.1	/
Cc1cccc(S(=O)(=O)c2c(N)n(/N=C/c3ccccc3)c3nc4ccccc4nc23)c1	-2.2	4.0	52.9	0.2	1	52.8
COc1ccccc1C(c1nnnn1Cc1ccco1)N1CCN(c2cccc(C)c2C)CC1 (centres undefined)	-2.8	-7.7	23.4	74.2*	1	31.5
